Legend:
[1] = target: T1, Gastrin/cholecystokinin type B receptor (Rattus norvegicus, UniProt P30553); experiment: Inhibitory activity by measuring its ability to displace [3H]L-365260 from cholecystokinin receptor in rat brain; type: tissue-based
T1 sequence (P30553 whole entry): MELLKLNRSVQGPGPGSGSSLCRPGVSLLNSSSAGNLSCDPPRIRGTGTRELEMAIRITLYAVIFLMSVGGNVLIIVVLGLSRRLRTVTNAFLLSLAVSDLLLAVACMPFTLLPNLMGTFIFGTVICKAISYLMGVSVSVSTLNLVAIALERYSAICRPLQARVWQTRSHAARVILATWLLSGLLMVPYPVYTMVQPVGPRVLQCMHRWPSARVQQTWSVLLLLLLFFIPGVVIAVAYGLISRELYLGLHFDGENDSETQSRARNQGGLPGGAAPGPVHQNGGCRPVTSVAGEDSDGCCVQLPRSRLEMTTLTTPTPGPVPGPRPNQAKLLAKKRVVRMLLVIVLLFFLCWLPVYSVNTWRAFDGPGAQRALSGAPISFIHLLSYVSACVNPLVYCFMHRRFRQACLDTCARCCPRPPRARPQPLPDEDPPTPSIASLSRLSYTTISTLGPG

[2] = Inhibitory activity by measuring its ability to displace [3H]spiperone from dopamine or serotonin 5-HT-1 receptors in rat brain; type: tissue-based
[3] = target: GABA-A receptor; anion channel; experiment: Inhibitory activity at GABA A receptor, measured by the ability to displace [35S]TBPS from GABA A receptor in rat brain; type: tissue-based
[4] = target: Adrenergic receptor alpha; experiment: Inhibitory activity by measuring its ability to displace [3H]WB-4101 from alpha-adrenergic receptor in rat brain; type: tissue-based
[5] = Tested for inhibitory activity by measuring its ability to displace [3H]AMPA from glutamate (non-NMDA) receptor in rat brain; type: tissue-based
[6] = Inhibitory activity by measuring its ability to displace [3H]glycine from glycine receptor in rat brain; type: tissue-based
[7] = Inhibitory activity at GABA B receptor, measured by the ability to displace [3H]baclofen from GABA B receptor in rat brain; type: tissue-based
Glutamate NMDA receptor = experiment: Inhibitory activity by measuring its ability to displace [3H]-MK-801 from glutamate(NMDA) receptor in rat brain; type: tissue-based
Translocator protein = Translocator protein (Rattus norvegicus, UniProt P16257); experiment: Binding affinity against mitochondrial DBI complex (peripheral benzodiazepine receptor) using primary cultures of glial cells
Method in brief: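 Glia from cerebella of 8-day-old Sprague–Dawley rat pups, trypsin-dissociated and grown 14 days (~95% astroglia). Cells lysed in 50 mM Hepes pH 7.4, 4 μg protein per tube. Incubated with [3H]4'-chlorodiazepam and competitor for 90 min at 4 °C, then filtered. Nonspecific binding defined with 10 μM 4'-chlorodiazepam. Triplicate competition curves; IC50 by nonlinear regression, converted to Ki (Bylund–Yamamura).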

[8] = target: GABA-A receptor; anion channel; experiment: Inhibitory activity at GABA A receptor, measured by the ability to displace [3H]flumazenil from GABA A receptor in rat brain; type: tissue-based
[9] = target: Adrenergic receptor alpha; experiment: Inhibitory activity by measuring its ability to displace [3H]clonidine from alpha-adrenergic receptor in rat brain; type: tissue-based
Cannabinoid receptor 1 = Cannabinoid receptor 1 (Rattus norvegicus, UniProt P20272); experiment: Inhibitory activity, measured by displacement [3H]CP-55940 from cannabinoid receptor (CB1) in rat brain; type: tissue-based
[10] = target: GABA-A receptor; anion channel; experiment: Inhibitory activity at GABA A receptor, measured by the ability to displace [3H]zolpidem from GABA A receptor in rat brain; type: tissue-based
[11] = target: GABA-A receptor; anion channel; experiment: Inhibitory activity at GABA A receptor, measured by the ability to displace [3H]GABA from GABA A receptor in rat brain; type: tissue-based
Adrenergic receptor beta = Adrenergic receptor beta (Rattus norvegicus, UniProt P18090+P10608+P26255); experiment: Inhibitory activity by measuring its ability to displace [125I]pindolol from beta-adrenergic receptor in rat brain; type: tissue-based
[12] = target: Serotonin 2 (5-HT2) receptor (Rattus norvegicus); experiment: Inhibitory activity by measuring its ability to displace [3H]ketanserin from serotonin receptor in rat brain
[13] = target: Sigma receptor (Rattus norvegicus); experiment: Tested for inhibitory activity by measuring its ability to displace [3H]3-PPP from sigma receptor in rat brain
Opioid receptor = Opioid receptor (Rattus norvegicus, UniProt P33533+P34975+P33535); experiment: Inhibition of [3H]naxolone binding to opiate receptors in rat brain; type: tissue-based

Sequence of Translocator protein (P16257 whole entry, looked up): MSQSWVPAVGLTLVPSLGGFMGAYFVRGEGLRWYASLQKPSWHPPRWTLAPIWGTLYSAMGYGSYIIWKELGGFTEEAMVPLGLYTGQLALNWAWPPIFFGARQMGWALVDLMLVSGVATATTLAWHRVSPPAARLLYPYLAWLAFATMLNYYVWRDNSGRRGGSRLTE
Sequence of Cannabinoid receptor 1 (P20272 whole entry): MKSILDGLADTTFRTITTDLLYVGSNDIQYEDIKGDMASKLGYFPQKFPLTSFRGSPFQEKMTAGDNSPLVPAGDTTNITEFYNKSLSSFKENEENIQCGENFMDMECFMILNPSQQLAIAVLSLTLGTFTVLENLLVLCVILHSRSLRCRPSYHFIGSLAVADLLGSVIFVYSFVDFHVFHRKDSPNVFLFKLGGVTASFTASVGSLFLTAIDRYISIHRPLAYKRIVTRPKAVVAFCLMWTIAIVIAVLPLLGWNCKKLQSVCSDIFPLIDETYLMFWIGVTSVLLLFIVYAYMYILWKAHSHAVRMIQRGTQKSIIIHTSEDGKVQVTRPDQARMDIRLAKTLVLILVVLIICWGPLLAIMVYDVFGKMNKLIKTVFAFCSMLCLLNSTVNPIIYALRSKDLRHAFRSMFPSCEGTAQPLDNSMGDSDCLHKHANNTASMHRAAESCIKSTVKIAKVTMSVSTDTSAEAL

With `CCCN(CCC)C(=O)Cc1c(-c2ccc(C)cc2)[nH]c2ccc(C)cc12` the IC50 [1] was > 1000 nM, the IC50 [2] was > 1000 nM and the IC50 [3] was > 1000 nM. The IC50 [4] was > 1000 nM, the IC50 [5] was > 1000 nM and the IC50 [6] was > 1000 nM. The IC50 [7] was > 1000 nM, the IC50 (Glutamate NMDA receptor) was > 1000 nM and the Ki (Translocator protein) was 66 nM. For the same molecule, the IC50 [8] was > 1000 nM, the IC50 [9] was > 1000 nM and the IC50 (Cannabinoid receptor 1) was > 1000 nM. The IC50 [10] was > 1000 nM, the IC50 [11] was > 1000 nM and the IC50 (Adrenergic receptor beta) was > 1000 nM.

With `CCCN(CCC)C(=O)Cc1c(-c2cccs2)[nH]c2ccccc12` the IC50 [1] was > 1000 nM, the IC50 [2] was > 1000 nM and the IC50 [3] was > 1000 nM. The IC50 [4] was > 1000 nM, the IC50 [5] was > 1000 nM and the IC50 [6] was > 1000 nM. For the same molecule, the IC50 [7] was > 1000 nM, the IC50 (Glutamate NMDA receptor) was > 1000 nM and the Ki (Translocator protein) was 304 nM. The IC50 [8] was > 1000 nM, the IC50 [9] was > 1000 nM and the IC50 (Cannabinoid receptor 1) was > 1000 nM. For the same molecule, the IC50 [10] was > 1000 nM, the IC50 [11] was > 1000 nM and the IC50 (Adrenergic receptor beta) was > 1000 nM.

For `CCCN(CCC)C(=O)/C=C/c1c(-c2ccc(Cl)cc2)[nH]c2ccccc12`, the IC50 [1] was > 1000 nM, the IC50 [12] was > 1000 nM and the IC50 [2] was > 1000 nM. The IC50 [3] was > 1000 nM, the IC50 [4] was > 1000 nM and the IC50 [5] was > 1000 nM. The IC50 [6] was > 1000 nM, the IC50 [7] was > 1000 nM and the IC50 (Glutamate NMDA receptor) was > 1000 nM. For the same molecule, the Ki (Translocator protein) was 400 nM, the IC50 [8] was > 1000 nM and the IC50 [9] was > 1000 nM. For the same molecule, the IC50 (Cannabinoid receptor 1) was > 1000 nM, the IC50 [10] was > 1000 nM and the IC50 [11] was > 1000 nM. For the same molecule, the IC50 [13] was > 1000 nM, the IC50 (Opioid receptor) was > 1000 nM and the IC50 (Adrenergic receptor beta) was > 1000 nM.

For `c1ccc(-c2[nH]c3ccccc3c2CC2=NCCN2)cc1`, the IC50 [1] was > 1000 nM, the IC50 [12] was > 1000 nM and the IC50 [2] was > 1000 nM. For the same molecule, the IC50 [3] was > 1000 nM, the IC50 [4] was > 1000 nM and the IC50 [5] was > 1000 nM. For the same molecule, the IC50 [6] was > 1000 nM, the IC50 [7] was > 1000 nM and the IC50 (Glutamate NMDA receptor) was > 1000 nM. The IC50 [8] was > 1000 nM, the IC50 [9] was > 1000 nM and the IC50 (Cannabinoid receptor 1) was > 1000 nM. For the same molecule, the IC50 [10] was > 1000 nM, the IC50 [11] was > 1000 nM and the IC50 [13] was > 1000 nM. The IC50 (Opioid receptor) was > 1000 nM and the IC50 (Adrenergic receptor beta) was > 1000 nM.

With `CN(C)C(=O)Cc1c(-c2ccccc2)[nH]c2ccccc12` the IC50 [1] was > 1000 nM, the IC50 [2] was > 1000 nM and the IC50 [3] was > 1000 nM. For the same molecule, the IC50 [4] was > 1000 nM, the IC50 [5] was > 1000 nM and the IC50 [6] was > 1000 nM. For the same molecule, the IC50 [7] was > 1000 nM, the IC50 (Glutamate NMDA receptor) was > 1000 nM and the Ki (Translocator protein) was 170 nM. The IC50 [8] was > 1000 nM, the IC50 [9] was > 1000 nM and the IC50 (Cannabinoid receptor 1) was > 1000 nM. For the same molecule, the IC50 [10] was > 1000 nM, the IC50 [11] was > 1000 nM and the IC50 (Adrenergic receptor beta) was > 1000 nM.

For `CCCN(CCC)C(=O)Cc1c(-c2ccc(Br)cc2)[nH]c2ccccc12`, the IC50 [1] was > 1000 nM, the IC50 [12] was > 1000 nM and the IC50 [2] was > 1000 nM. The IC50 [3] was > 1000 nM, the IC50 [4] was > 1000 nM and the IC50 [5] was > 1000 nM. The IC50 [6] was > 1000 nM, the IC50 [7] was > 1000 nM and the IC50 (Glutamate NMDA receptor) was > 1000 nM. The Ki (Translocator protein) was 216 nM, the IC50 [8] was > 1000 nM and the IC50 [9] was > 1000 nM. For the same molecule, the IC50 (Cannabinoid receptor 1) was > 1000 nM, the IC50 [10] was > 1000 nM and the IC50 [11] was > 1000 nM. The IC50 [13] was > 1000 nM, the IC50 (Opioid receptor) was > 1000 nM and the IC50 (Adrenergic receptor beta) was > 1000 nM.

For `O=C(Cc1c(-c2ccccc2)[nH]c2ccccc12)N1CCCC1`, the IC50 [1] was > 1000 nM, the IC50 [2] was > 1000 nM and the IC50 [3] was > 1000 nM. For the same molecule, the IC50 [4] was > 1000 nM, the IC50 [5] was > 1000 nM and the IC50 [6] was > 1000 nM. The IC50 [7] was > 1000 nM, the IC50 (Glutamate NMDA receptor) was > 1000 nM and the Ki (Translocator protein) was 338 nM. For the same molecule, the IC50 [8] was > 1000 nM, the IC50 [9] was > 1000 nM and the IC50 (Cannabinoid receptor 1) was > 1000 nM. For the same molecule, the IC50 [10] was > 1000 nM, the IC50 [11] was > 1000 nM and the IC50 (Adrenergic receptor beta) was > 1000 nM.

— ChEMBL document CHEMBL1126834, “Chemistry, binding affinities, and behavioral properties of a new class of "antineophobic" mitochondrial DBI receptor complex (mDRC) ligands” (J Med Chem, 1993)
